# Screening results as filed in PubChem.
# Only some compounds are listed: those with a hit (about 1.4% of all), similar ones and a draw of the others.
# NR2E3 ag-1 – human photoreceptor-specific nuclear receptor agonism; Q9Y5X4; CHO-S Gal4-NCOR/VP16-NR2E3 two-hybrid, luciferase; inhibition of corepressor binding, % at 3.98 µM; actives 0.35% (n = 360,000);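 active = inhibition above the mean of all tested compounds plus 3 SD, cut at about 70% in these data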;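 also: 0% = DMSO with NR2E3 transfected cells and 100% = cells lacking NR2E3 construct; higher means lower luciferase signal from less NR2E3 corepressor binding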
# Target sequence (Q9Y5X4 whole entry, looked up, the tested form may be a part): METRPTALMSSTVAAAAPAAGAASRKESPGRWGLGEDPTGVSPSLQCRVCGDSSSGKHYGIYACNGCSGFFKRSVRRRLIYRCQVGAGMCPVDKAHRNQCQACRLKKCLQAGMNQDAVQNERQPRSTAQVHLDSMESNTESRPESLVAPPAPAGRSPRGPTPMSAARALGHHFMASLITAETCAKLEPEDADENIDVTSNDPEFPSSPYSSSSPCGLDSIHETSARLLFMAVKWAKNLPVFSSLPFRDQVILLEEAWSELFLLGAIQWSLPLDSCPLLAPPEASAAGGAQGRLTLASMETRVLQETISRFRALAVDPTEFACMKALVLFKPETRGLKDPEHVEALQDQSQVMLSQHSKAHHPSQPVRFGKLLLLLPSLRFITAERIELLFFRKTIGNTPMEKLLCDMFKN
# Rev-erbA mod – modulates human Rev-erb alpha binding to DNA; activity, % at 10 µM; P20393; actives 0.79% (n = 370,000); Rev-erbα–FITC-DNA binding, fluorescence polarization, 90 min;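 active = activity above about 14%, limit read from the data; passing the limit was not always enough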;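 also: 0% = DMSO wells with 35 nM protein and 100% = DMSO wells with 750 nM protein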
# PG9 binder – small molecules binding HIV-1 gp120 antibody PG9 | TR-FRET gp120-PG9 antibody binding | inhibition, % at 6.7 µM | actives 0.43% (n = 360,000) | AID 624416; in the data active = inhibition above about 8.5%
# NR2E3 ag-2 – agonists of human nuclear receptor NR2E3 | actives 0.12% (n = 320,000) | GST-NR2E3/biotin-RetCOR TR-FRET, 1536-well | inhibition of corepressor binding, % at 4.78 µM | Q9Y5X4 | AID 2300;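 active = percent inhibition above the cutoff of mean plus 3 SD of all tested compounds, set per screening campaign, cut at about 20% in these data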;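 also: 0% = DMSO wells and 100% = biotin wells as full block of FRET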
#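 Material: NR2E3–RetCOR corepressor complex | Quantity: 1.35 nM GST-tagged NR2E3 final | Schedule: 5 h at 4 °C | Replication: Singlicate compound wells | Reagent: RetCOR corepressor, biotinylated, 7 nM | Controls: Biotin wells as high control, 0.6% DMSO wells as low control | Signal: TR-FRET, Eu(K)-anti-GST donor, streptavidin-D2 acceptor, ex 340, em 617/671 nm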
# NR1D1 mod conf – confirmation of modulators of human Rev-erb alpha DNA binding; shares compounds with Rev-erbA mod; Rev-erb alpha FITC-DNA binding, fluorescence polarization, 90 min; activation, % at 25 µM; actives 61% (n = 3,000); AID 1259319;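 active = activation at or above a set limit, or at least 3 SD above the negative control mean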;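 also: 0% = 35 nM protein with DMSO and 100% = 750 nM protein high control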
# RORg counter – RORgamma DNA-binding activity, dose-response counter-screen; shares compounds with Rev-erbA mod; purified RORgamma protein-FITC-DNA binding, fluorescence polarization; IC50, µM; actives 8% (n = 910);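 active = Compounds whose fitted half-maximal concentration for disrupting protein-DNA binding is below 10 micromolar; the record names Rev-erb in its text, so the target is in doubt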
# * marks the source's active call; other numbers are inactive results; / = not tested or not shown.
SMILES,NR2E3 ag-1,Rev-erbA mod,PG9 binder,NR2E3 ag-2,NR1D1 mod conf,others
CCNc1ccc2noc3c2c1C(=O)c1ccccc1-3,-45,49*,2,-23,57*,RORg counter=>40
COC(=O)[C@]12C[C@H](CC(=O)N3CCC(c4ccccc4)CC3)C(=O)N(Cc3cccc4ccccc34)C1=C[C@H](C(C)(C)C)O[C@@H]2C,/,-9,/,/,/,
COc1ccccc1-c1n[nH]c(=S)n1N,-13,-1,1,2,/,
COCCNC(=O)c1c[nH]c2ccc(S(=O)(=O)N3CCc4ccccc43)cc2c1=O,-11,-1,0,-1,/,
Cc1cc2nc3c(=O)n(CCc4ccccc4)c(=O)[nH]c3nc2cc1N,-32,38*,-6,-2,34*,RORg counter=2.1*
CCc1ccc2nc(/N=C(\N)NC(=O)c3ccccc3)nc(C)c2c1,-55,23*,-3,3,0,
O=c1c2cc(F)ccc2sn1-c1ccc(F)cc1,46,/,/,1,/,
COc1ccc(Nc2cnn(-c3nc4ccccc4s3)c(=O)c2Cl)cc1,-71,0,0,-6,/,
CC(=O)Oc1c(/C=C(\C#N)C(N)=O)[nH]c2ccccc12,23,55*,-43,/,66*,RORg counter=>40
COc1ccc(C2NC(=O)NC(C)=C2C(=O)OC2CCCC(C)C2)cc1 (stereo unspecified),8,18*,2,6,8,
C=CCc1cccc(C2Nc3ccccc3C(=O)N2O)c1O (stereo unspecified),-67,60*,0,0,32*,RORg counter=>40
CC(=O)Nc1ccc(C(=O)N2c3ccccc3N=C(c3ccc4c(c3)OCO4)C2C(=O)NCc2ccccc2)cc1 (stereo unspecified),/,-1,-3,/,/,
Cc1noc(C)c1S(=O)(=O)N1CCN(c2ccc(Cl)cc2)CC1,-11,3,0,1,/,
CSc1ncccc1C(=O)OCC(=O)c1ccc2c(c1)NC(=O)CO2,2,40*,1,2,18,
Cc1ccc(C(=O)n2ccc3ccc(-c4ccc5ccn(Cc6ccccc6)c5c4)cc32)cc1,/,39*,/,/,27*,
O=C(CSc1nnc(-c2cccc(Cl)c2)n1Cc1ccco1)Nc1ccc2c(c1)OCO2,/,0,/,/,/,
O=C(C1CCC1)N1CCc2cc(S(=O)(=O)Nc3ccc4c(c3)OCCO4)ccc21,41,2,1,1,/,
Cc1[nH]c2ccccc2c1/C=N/Nc1ccc([N+](=O)[O-])cc1,-9,22*,-1,0,16,
Nc1ccc2nc3c(=O)n(C4CCCCC4)c(=O)[nH]c3nc2c1,-58,77*,-5,-7,83*,RORg counter=>40
OC[C@H]1O[C@H](O)C[C@@H](O)[C@@H]1O,/,4,/,/,/,
CCn1c(=O)cc(SCC(=O)Nc2ccc(Cl)cc2)c2ccccc21,-3,138*,0,-1,90*,RORg counter=>40
CCc1cc2c(C)ccc(C)c2nc1SCC(=O)Nc1c[nH]c(=O)[nH]c1=O,-29,53*,6,3,44*,RORg counter=>40
COC(=O)c1c(-c2cccc3ccccc23)csc1NC(=O)Cc1ccc(OC)c(OC)c1,24,20*,-1,2,30*,
Cc1nn(-c2ccc(F)cc2)c2nc(N)c(C#N)c(-c3cccs3)c12,5,80*,1,-2,45*,
CCCC1CCC2(CCC(=O)N2CCOC)CC1 (stereo unspecified),/,3,/,/,/,
SMILES,NR2E3 ag-1,Rev-erbA mod,PG9 binder,NR2E3 ag-2,NR1D1 mod conf,others
CSc1nc(SCC(=O)NCc2ccco2)c2c3c(sc2n1)COC(C)(C)C3,-15,-2,-1,6,/,
CCC[C@H]1[C@@H](N(C)Cc2cccs2)CC[C@@]23CCCN2C(=O)CCC[C@@H]13,/,43*,/,/,52*,RORg counter=>40
CCC[C@H]1[C@@H](OC(=O)NCc2ccc(OC)c(OC)c2)CC[C@@]23CCCN2C(=O)CCC[C@@H]13,/,5,/,/,/,
CCOc1ccccc1N=Cc1c(O)c2ccccc2oc1=O,-32,36*,2,-2,10,
O=C(COC(=O)c1n[nH]c2ccccc12)NC(=O)NC1CCCC1,0,3,-1,2,/,
O=C(Nc1nc(-c2ccc(F)cc2)cs1)C1CCN(C(=O)c2ccc(F)cc2)CC1,1,-3,-1,-1,/,
O=C(Nc1ccc(C(O)(C(F)(F)F)C(F)(F)F)cc1)c1ccc(Cl)cc1,/,12,/,/,/,
O=C(Nc1ccc(Oc2ccccc2)cc1)c1csc(COCCO)n1,-37,15*,-2,/,1,
O=C1c2cccc3c(N4CCCCC4)ccc(c23)C(=O)N1c1ccccc1O,5,27*,1,4,33*,RORg counter=>40
O=C(Nc1ccccc1)c1cc2c(=O)c3ccccc3oc2nc1C(F)(F)F,3,46*,5,-2,34*,RORg counter=>40
COc1cc(NC(=O)c2cc(-c3cccnc3)nc3ccc(Br)cc23)cc(OC)c1,15,31*,3,3,20*,
CCN1C(=O)c2cccc3c(Cl)ccc(c23)C1=O,3,41*,1,3,30*,
O=C(c1cc2cc(F)ccc2[nH]1)N1CCc2ccccc2C1,-66,7,-2,-3,/,
CCCC[C@@H](CC)COC(=O)c1ccccc1O,/,2,/,/,/,
CCC[C@H]1[C@@H](OC(=O)NCCc2ccccc2)CC[C@@]23CCCN2C(=O)CCC[C@@H]13,/,2,/,/,/,
COC(=O)C1CN(Cc2ccc(OC)cc2)CCS(=O)(=O)N1Cc1ccc(F)cc1 (stereo unspecified),/,2,/,/,/,
Nc1ccc2cc3ccc(N)cc3nc2c1,/,28*,/,/,27*,RORg counter=>40
O=C(CSc1nnc(-c2ccccc2)n1Cc1ccco1)Nc1ccc(Oc2ccccc2)cc1,/,-6,/,/,/,
CC(C)CCn1c(SCC(=O)NC2CCS(=O)(=O)C2)nc2cc(Cl)ccc2c1=O (stereo unspecified),0,21*,5,-6,21*,
Cn1c(SCC(=O)NCCc2ccccc2)ncc(C(=O)Nc2ccccc2)c1=O,-9,30*,5,1,20*,
O=C(Nc1cccc2ccccc12)N1CCN(c2ccc(F)cc2)CC1,5,26*,3,-1,3,
CCc1ccc([C@H]2[C@@H]3C(=O)C[C@@H]4C(=O)N(C)C(=O)[C@@H]4[C@@H]3CN2S(=O)(=O)c2ccc(C)cc2)cc1,-3,16*,0,/,1,
CC(C)(C)c1ccc(-c2cn(C[C@H](Cc3ccccc3)n3c(=O)c4ccccc4n3Cc3ccccc3)nn2)cc1,/,5,/,/,/,
COc1ccc(C(=O)Nc2ccc(-c3ccc(NC(=O)c4ccc(OC)cc4)c(OC)c3)cc2OC)cc1,0,29*,0,0,5,
